Assay outcomes deposited in PubChem by several laboratories.
Most compounds without a hit are left out; they make up all but 4.2% or so of the library.
Mot1-301 SUMO – blocks SUMOylation pathway, rescuing yeast Mot1-301 growth | hit rate 1% among 320,000 | growth rescue, % at 18.8 µM | S. cerevisiae Mot1-301 growth rescue, ATP luminescence, 38.5C; percent above DMSO median, 100 means doubled;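 active = every valid replicate shows activation above 250% relative to neutral control wells; inactive = the rest, any valid replicate at or below 250%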
hERG rescue – hERG (human) protection from proarrhythmic block | AID 1511 | activation (rescue from dofetilide block), less the hit threshold, % at 10 µM | hit rate 0.51% among 310,000 | Q12809 | CHO-hERG, FluxOR thallium flux, dofetilide IC70 present;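 active = activation above the mean of controls blocked by dofetilide plus 5 SD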;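 note: thallium influx through hERG after potassium depolarization seen as dye fluorescence rise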
KCNQ1 pot – potentiates or activates the human KCNQ1 potassium channel; CHO-K1 KCNQ1, thallium flux FluxOR fluorescence; stronger effect = higher value; hit rate 0.35% among 310,000; P51787; AID 2648; B-score at 10 µM;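 active = fluorescence ratio B-score, a plate-corrected score, at least three library SD, with initial intensity B-score within 5 SD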
Target sequence (P51787 whole entry, looked up): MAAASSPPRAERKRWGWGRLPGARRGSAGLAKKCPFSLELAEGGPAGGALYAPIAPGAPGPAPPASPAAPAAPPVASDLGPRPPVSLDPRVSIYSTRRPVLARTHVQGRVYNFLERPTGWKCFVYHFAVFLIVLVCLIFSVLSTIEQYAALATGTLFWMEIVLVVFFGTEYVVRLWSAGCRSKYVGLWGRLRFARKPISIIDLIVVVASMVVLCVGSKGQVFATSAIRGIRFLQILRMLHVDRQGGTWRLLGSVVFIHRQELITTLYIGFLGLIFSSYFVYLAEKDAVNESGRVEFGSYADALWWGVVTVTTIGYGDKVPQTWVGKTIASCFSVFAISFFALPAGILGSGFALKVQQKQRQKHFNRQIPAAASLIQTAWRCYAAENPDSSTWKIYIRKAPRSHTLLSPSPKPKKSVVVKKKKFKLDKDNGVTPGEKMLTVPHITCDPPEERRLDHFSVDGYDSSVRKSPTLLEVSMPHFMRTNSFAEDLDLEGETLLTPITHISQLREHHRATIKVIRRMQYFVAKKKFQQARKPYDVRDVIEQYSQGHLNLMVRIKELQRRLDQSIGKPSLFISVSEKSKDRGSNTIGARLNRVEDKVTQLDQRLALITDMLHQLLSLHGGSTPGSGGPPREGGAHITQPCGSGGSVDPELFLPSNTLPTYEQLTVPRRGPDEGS
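Schedule – 37 °C overnight plating, 90-min dark dye load, 20-min compound pretreatment · System – stable KCNQ1 CHO-K1 line · Probe or stimulus – thallium- and potassium-containing depolarizing buffer · Measured by – kinetic FluxOR fluorescence, 10 s baseline plus 110 s post-stimulus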
AI-2 QS mod – modulates the Vibrio harveyi AI-2 quorum sensing system. Vibrio harveyi JMH597 AI-2 luminescence/OD600 ratio, 9 h; stronger effect = lower value; strain lacks LuxN and CqsS sensors; 0 = neutral-control median. activity change, % at 7.5 µM. hit rate 0.4% among 300,000. AID 2094; in the data active = activity change below about -75%, passing the limit was not always enough; inconclusive = no clear call, values can overlap the other calls;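 note: luminescence divided by OD600 gain over 9 h not by final OD600 alone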
KCC2 mod – modulators of human KCC2 chloride dependent transport | Q9H2X9 | KCC2 cells, thallium flux FluoZin-2 fluorescence | B-score of Tl+ flux slope (higher = more flux/activation; lower = inhibition) at 10 µM | hit rate 2.2% among 190,000;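 active = thallium flux slope and its plate-corrected score both differing from the plate sample mean at a set confidence after two filtering rounds, in either direction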;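 note: slope of fluorescence scaled to starting intensity during 10 to 20 s after thallium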
KCNQ1 inh – inhibitors of human KCNQ1 potassium channel; P51787; CHO-K1 KCNQ1, FluxOR thallium flux fluorescence; stronger effect = higher value; B-score at 10 µM; hit rate 1.3% among 310,000; AID 2642;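 active = compounds whose thallium flux B-score, printed positive for inhibition, exceeds three library SD while starting fluorescence stays within three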;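 note: channel opened by potassium depolarization with thallium stimulus after 20 min compound exposure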
Yeast Mot1 SUMO – inhibits SUMO pathway, affecting Mot1-301 yeast growth; growth activity, percent, % at 42 µM; 2,300 tested, under 10 active; shares compounds with Mot1-301 SUMO; S. cerevisiae Mot1-301 galactose growth, ATP luminescence, 24 h; -100 = growth of slx-deleted rescue strain; AID 493004;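 active = Signal drops as the depositor expects, and the fitted half-maximal dose is no more than ten times the top valid tested dose; inconclusive = Poor fit, or a flat curve whose signal drops by 30% to 70%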;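 note: more negative values mean stronger growth rescue toward the control strain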
Each line names hits and unclear results; the compound was inactive in the other large screens (follow-up assays come after a bar, where shown).

NC(=O)C1CCN(C(=O)Nc2csc3ccccc23)CC1	none
N#C/C(=C\c1ccc(O)c(O)c1)C(=O)Nc1ccccc1	Mot1-301 SUMO 369.4 (no result: hERG rescue, KCNQ1 pot, AI-2 QS mod, KCC2 mod, KCNQ1 inh) | Yeast Mot1 SUMO inactive
Cc1ccc(C2(C)NC(=O)N(Cc3c(C)noc3C)C2=O)cc1 (stereo not given)	none (no result: Mot1-301 SUMO)
CC(=O)Nc1ccc(/C(C)=N/NC(=O)c2ccncc2)cc1	Mot1-301 SUMO active | Yeast Mot1 SUMO inactive
CCN1C(=NCC(C)C)N[C@@H](c2cccc(C(F)(F)F)c2)C(C(=O)OC)=C1C	Mot1-301 SUMO 779.0 (no result: KCC2 mod) | Yeast Mot1 SUMO inactive
CC1(C)Cc2c(c(N3CCCC3)nc3sc4c(N5CCN(CCO)CC5)ncnc4c23)CO1	Mot1-301 SUMO 707 (no result: hERG rescue, KCNQ1 pot, AI-2 QS mod, KCNQ1 inh) | Yeast Mot1 SUMO inactive
COc1ccc(OC)c(-c2cc(C(=O)Nc3c(C)nn(Cc4ccccc4C)c3C)no2)c1	none (no result: KCC2 mod)
CN1CCC(=NNc2ccc(S(=O)(=O)N3CCOCC3)cc2[N+](=O)[O-])CC1	none
COc1ccc(/C=N/NC(=O)c2nnn(-c3nonc3N)c2-c2cccs2)cc1OC	Mot1-301 SUMO 399 (no result: KCC2 mod) | Yeast Mot1 SUMO inactive
Cc1noc(C)c1NC(=O)N(C)C[C@H]1Oc2ccc(NC(=O)Cn3cnnn3)cc2C(=O)N([C@H](C)CO)C[C@@H]1C	none (no result: hERG rescue, KCNQ1 pot, AI-2 QS mod, KCC2 mod, KCNQ1 inh)
N=c1c2c(n(Cc3ccc(Cl)c(Cl)c3)c3c1CCC3)CCCC2	Mot1-301 SUMO active (no result: KCC2 mod) | Yeast Mot1 SUMO inactive
COC(=O)c1ccc(Oc2nc(C(N)=O)cc(-c3ccccc3)n2)cc1	none
CC1Cc2ccccc2N1C(=O)CCN1C(=O)C2C3C=CC(C3)C2C1=O (stereo not given)	none (no result: Mot1-301 SUMO)
CCOc1ccc(C(=O)c2cccs2)cc1	Mot1-301 SUMO 387 | Yeast Mot1 SUMO inactive
O=C(NC1CCCCC1)N(Cc1ccccc1)Cc1ccco1	none (no result: Mot1-301 SUMO, KCC2 mod)
CCCCn1c(N)c(N(CC(C)C)C(=O)CCCc2nc3ccccc3c(=O)[nH]2)c(=O)[nH]c1=O	none (no result: KCC2 mod)
O=C(COc1ccc2ccccc2c1)NNC(=O)Nc1ccccc1F	none (no result: KCC2 mod)
CCOc1cc(N2CCOCC2)c(OCC)cc1NC(=O)CN1C(=O)C2C3C=CC(C3)C2C1=O (stereo not given)	none
Clc1ccc(-c2cc(CSc3ccccc3)on2)cc1	none
COc1cc(CN2CCN(c3ncccn3)CC2)cc(OC)c1	Mot1-301 SUMO 534.2 (no result: KCC2 mod) | Yeast Mot1 SUMO inactive
O=C1CN(CC(=O)NC2CCCc3ccccc32)CCN1 (stereo not given)	none (no result: KCC2 mod)
CC(C)NC(=O)C(=O)NCc1ccccn1	none
C/C(=N\N=C(/N)SC1CC(=O)N(c2cccc(Cl)c2)C1=O)c1cccs1 (stereo not given)	Mot1-301 SUMO 374 | Yeast Mot1 SUMO inactive
Cc1ccccc1-c1nc(CN2CCCC(C(=O)NCc3cccnc3)C2)c(C)o1 (stereo not given)	Mot1-301 SUMO active (no result: KCC2 mod) | Yeast Mot1 SUMO inactive
CCC(CO)Oc1cc(NC(=O)c2ccccc2[N+](=O)[O-])c2ncn(C(C)C)c2c1 (stereo not given)	none (no result: hERG rescue, KCNQ1 pot, AI-2 QS mod, KCC2 mod, KCNQ1 inh)
CCn1cnc2sc(-c3ccccc3)cc2c1=O	Mot1-301 SUMO 412.3 | Yeast Mot1 SUMO inactive
CC1CCN(CCNC(=O)C2CCCN(S(=O)(=O)c3cccc4nsnc34)C2)CC1 (stereo not given)	Mot1-301 SUMO 453.9 (no result: AI-2 QS mod, KCC2 mod) | Yeast Mot1 SUMO inactive
O=[N+]([O-])c1ccc(-c2csc(N3CCc4ccccc4C3)n2)cc1	Mot1-301 SUMO 366.7 | Yeast Mot1 SUMO inactive
CCC(NC(=O)Nc1cc(C)on1)(C(F)(F)F)C(F)(F)F	none
CCOC(=O)CNC(=O)c1cccnc1	Mot1-301 SUMO active | Yeast Mot1 SUMO inactive
CC1CN(S(=O)(=O)c2cccc(C(=O)N=c3sccn3C)c2)CC(C)O1 (stereo not given)	Mot1-301 SUMO 396.4 (no result: KCC2 mod) | Yeast Mot1 SUMO inactive
CC(C)(C)c1ccc(C(=O)NCCC(=O)N2CCN(c3ncccn3)CC2)cc1	Mot1-301 SUMO 552.5 | Yeast Mot1 SUMO inactive
O=C(Nc1ccc(F)cc1)c1cccnn1	Mot1-301 SUMO 397.0 (no result: KCC2 mod) | Yeast Mot1 SUMO inactive
O=C(NC12CC3CC(CC(C3)C1)C2)c1ccccc1	none
Cc1cccc(NC(=O)CN2C(=O)S/C(=C\c3ccc(O)c([N+](=O)[O-])c3)C2=O)c1	none
CCOc1ccc(NS(=O)(=O)c2ccc(C(=O)NCc3cccnc3)cc2)cc1	Mot1-301 SUMO 448.9 (no result: AI-2 QS mod, KCC2 mod) | Yeast Mot1 SUMO inactive
CCOC(=O)c1c(C)[nH]c(C(=O)N/N=C\c2ccccc2O)c1C	none
COc1ccccc1CNC(=O)CCC(=O)Nc1nnc(C(C)C)s1	Mot1-301 SUMO 928 (no result: KCC2 mod) | Yeast Mot1 SUMO inactive
CCc1c(C)c2nncn2[nH]c1=O	none
O=C(O)c1cccc(N2C(=O)C3C4C=CC(C4=C(c4ccccc4)c4ccccc4)C3C2=O)c1 (stereo not given)	Mot1-301 SUMO 598.6 | Yeast Mot1 SUMO inactive
Cc1cc2c3c(c1)C1(SCC(=O)N1c1ccc(F)cc1)C(=O)N3C(C)(C)CC2C (stereo not given)	Mot1-301 SUMO 423.4 | Yeast Mot1 SUMO inactive
CC(=O)C1C(c2cccc(F)c2)c2c(n[nH]c2C)CC1(C)O (stereo not given)	none
Cc1cc(C)c2cc(C)c3nnc(SCC(=O)NCc4ccc5c(c4)OCO5)n3c2c1	Mot1-301 SUMO 621.2 (no result: KCC2 mod) | Yeast Mot1 SUMO inactive
CCc1nnc(NC(=O)CSc2nc3c(cc2C#N)CCCC3)s1	Mot1-301 SUMO 736 | Yeast Mot1 SUMO inactive
COc1ccc(C(=O)NNC(=O)CSc2nnc(-c3cccnc3)n2C)cc1	none
COc1ccc(C(=O)c2c(C)c3cc(C)ccc3n2CC(O)CN2CCOCC2)cc1 (stereo not given)	Mot1-301 SUMO 924 | Yeast Mot1 SUMO inactive
Cc1cccc(C(=O)Oc2cccc3c(O)cccc23)c1	none (no result: KCC2 mod)
Nc1nc(N)c2[nH]c(-c3ccccc3)nc2n1	none (no result: KCC2 mod)
Cc1ccc(C(=O)NC(Cc2c[nH]c3ccccc23)C(=O)O)o1 (stereo not given)	Mot1-301 SUMO active | Yeast Mot1 SUMO inactive
CC(=O)Nc1cccc(OCC(O)Cn2c(C)nc3ccccc32)c1 (stereo not given)	Mot1-301 SUMO 655.0 | Yeast Mot1 SUMO inactive
O=C1c2cccc3c(N4CCCCC4)ccc(c23)C(=O)N1CCO	Mot1-301 SUMO 423.8 | Yeast Mot1 SUMO inactive
